Laboratory results published in ChEMBL document CHEMBL3826876, “Toward the Development of Specific G-Quadruplex Binders: Synthesis, Biophysical, and Biological Studies of New Hydrazone Derivatives” (J Med Chem, 2016).
Active and inactive are the calls of the source. The rule behind the calls is not given here.

Experiments:
U2OS [1] = assay: Cytotoxicity against human U2OS cells assessed as cell killing after 1 hr by MTT assay; type: functional, cell-based
Summary of the method: (§1)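 U2OS and HCT116 in DMEM with 10% FBS, 1% L-glutamine, seeded at 40000 cells/ml; 24 h later exposed for 1 h or 24 h, then drug-free medium 1-2 days. MTT 1 h at 37 °C, DMSO solubilisation, absorbance 595 nm. IC50 by linear regression; two independent experiments in triplicate, mean ± SE.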

[2] = Cytotoxicity against human HCT116 cells assessed as cell killing after 1 hr by MTT assay; type: functional, cell-based; details: HCT-116, 1 h; summary of the method: as §1
U2OS [3] = assay: Cytotoxicity against human U2OS cells assessed as cell killing after 24 hrs by MTT assay; type: functional, cell-based; summary of the method: as §1
[4] = Cytotoxicity against human HCT116 cells assessed as cell killing after 24 hrs by MTT assay; type: functional, cell-based; details: HCT-116, 24 h; summary of the method: as §1
U2OS [5] = assay: Cytotoxicity against human U2OS cells assessed as cell death after 24 hrs by FACS analysis; type: cell-based
U2OS [6] = assay: Cytotoxicity against human U2OS cells assessed as cell death after 24 hrs by microscopic analysis; type: cell-based
[7] = Binding affinity to synthetic telomere 23 parallel G-quadruplex DNA assessed as change in melting temperature at 4 mol equiv in presence of 100 mM KCl buffer by circular dichroism spectroscopic analysis
Summary of the method: (§2)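 CD melting, 20-100 °C at 1 °C/min, signal at 264 (parallel), 290 (antiparallel) or 280 nm (duplex). G4 DNA 10 µM or duplex 15 µM, folded by heating at 90 °C 5 min and slow cooling, in 10 mM potassium phosphate (c-kit1, Tel23, Tel26) or lithium phosphate (Tel23-p, ds12) pH 7.0 with 100 mM KCl. Ligand 4 equiv; Tm by curve fit, ΔTm vs DNA alone; duplicate average.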

[8] = Effect on preformed synthetic c-MYC parallel G-quadruplex DNA topology in tris buffer after 10 mins by circular dichroism titration method
[9] = Binding affinity to synthetic c-MYC G-quadruplex DNA assessed as change in melting temperature at 4 mol equiv in presence of 20 mM KCl buffer by circular dichroism spectroscopic analysis
[10] = Binding affinity to synthetic c-KIT2 G-quadruplex DNA assessed as increase in thermal stability in presence of 20 mM KCl buffer by circular dichroism spectroscopic analysis
Summary of the method: (§3)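 CD melting in 5 mM potassium phosphate, 20 mM KCl, 10 µM folded G4, heated 20-100 °C at 1 °C/min; ligand:DNA ratios 1:1, 2:1 and 4:1 compared; Tm from curve fit.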

[11] = Effect on synthetic telomere 23 G-quadruplex DNA topology at 4 mol equiv by circular dichroism spectroscopic analysis
Summary of the method: (§4)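 CD spectra at 20 °C, 230-360 nm, 3 scans averaged, baseline subtracted; 10 µM G4 or 15 µM duplex in potassium- or lithium-phosphate pH 7.0 buffers with 100 mM KCl (c-kit2, c-myc: 5 mM potassium phosphate, 20 mM KCl); ligand 4 molar equiv added to folded DNA from 6 mM DMSO stock.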

[12] = Effect on synthetic c-KIT1 G-quadruplex DNA topology at 4 mol equiv by circular dichroism spectroscopic analysis; summary of the method: as §4
[13] = Effect on synthetic c-KIT2 G-quadruplex DNA topology at 4 mol equiv by circular dichroism spectroscopic analysis; summary of the method: as §4
[14] = Effect on synthetic c-MYC G-quadruplex DNA topology at 4 mol equiv by circular dichroism spectroscopic analysis; summary of the method: as §4
[15] = Effect on synthetic telomere 23 parallel G-quadruplex DNA topology at 4 mol equiv by circular dichroism spectroscopic analysis; summary of the method: as §4
[16] = Effect on synthetic telomere 26 G-quadruplex DNA topology at 4 mol equiv by circular dichroism spectroscopic analysis; summary of the method: as §4
[17] = Effect on synthetic self-complementary DNA 12-mer duplex topology at 4 mol equiv in presence of K+ ions by circular dichroism spectroscopic analysis; summary of the method: as §4
[18] = Binding affinity to synthetic c-KIT1 G-quadruplex DNA assessed as change in melting temperature at 4 mol equiv in presence of 100 mM KCl buffer by circular dichroism spectroscopic analysis; summary of the method: as §2
[19] = Binding affinity to synthetic c-KIT2 G-quadruplex DNA assessed as change in melting temperature at 4 mol equiv in presence of 20 mM KCl buffer by circular dichroism spectroscopic analysis
Summary of the method: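 CD melting as for other targets (20-100 °C, 1 °C/min, 10 µM folded G4, ligand 4 equiv), but in 5 mM potassium phosphate with 20 mM KCl; c-kit2 read at 264 nm as parallel G4. ΔTm from fitted Tm, duplicate average.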

[20] = Binding affinity to synthetic telomere 23 G-quadruplex DNA assessed as change in melting temperature at 4 mol equiv in presence of 100 mM KCl buffer by circular dichroism spectroscopic analysis; summary of the method: as §2
[21] = Binding affinity to synthetic telomere 26 G-quadruplex DNA assessed as change in melting temperature at 4 mol equiv in presence of 100 mM KCl buffer by circular dichroism spectroscopic analysis; summary of the method: as §2
[22] = Binding affinity to synthetic self-complementary DNA 12-mer duplex assessed as change in melting temperature at 4 mol equiv in presence of 100 mM KCl buffer by circular dichroism spectroscopic analysis; summary of the method: as §2
[23] = Binding affinity to synthetic c-MYC G-quadruplex DNA assessed as increase in thermal stability in presence of 20 mM KCl buffer by circular dichroism spectroscopic analysis; summary of the method: as §3
Homo sapiens [24] = species: Homo sapiens; assay: Binding affinity to human 5'-FAM/3'-TAMRA labeled telomere 21 G-quadruplex DNA assessed as increase in melting temperature by FRET assay
Summary of the method: (§5)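 FRET melting screen in 60 mM potassium cacodylate pH 7.4, labelled probe 400 nM annealed at 85 °C for 10 min; ligands at various concentrations up to 20 µM, diluted from 10 mM DMSO stock via 10 mM HCl. Excitation 450-495 nm, emission 515-545 nm, 30-100 °C in 0.5 °C steps with 30 s hold; ΔTm by curve fitting, triplicate.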

[25] = Binding affinity to 5'-FAM/3'-TAMRA labeled c-KIT2 G-quadruplex DNA (unknown origin) assessed as change in melting temperature at 4:1 ligand:DNA ratio in presence of 20 mM KCl buffer by FRET assay
Summary of the method: (§6)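 FRET melting of FAM/TAMRA-labelled G4 oligos (400 nM, annealed 85 °C 10 min) with ligand at 4 equiv, same buffers as CD (20 mM KCl for c-kit2 and c-myc; 100 mM KCl for telomeric parallel form, annealed at high concentration). Excitation 450-495 nm, emission 515-545 nm, read every 0.5 °C over 30-100 °C; ΔTm by curve fit; duplicate runs averaged.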

[26] = Binding affinity to 5'-FAM/3'-TAMRA labeled c-MYC G-quadruplex DNA (unknown origin) assessed as change in melting temperature at 4:1 ligand:DNA ratio in presence of 20 mM KCl buffer by FRET assay; summary of the method: as §6
[27] = Binding affinity to human 5'-FAM/3'-TAMRA labeled telomere 21 parallel G-quadruplex DNA (unknown origin) assessed as change in melting temperature at 4:1 ligand:DNA ratio in presence of 100 mM KCl buffer by FRET assay; summary of the method: as §6
[28] = Induction of parallel G-quadruplex formation in synthetic unfolded c-KIT1 DNA assessed as increase in molar ellipticity after 10 mins by in absence of metal cation circular dichroism titration method
Summary of the method: (§7)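 CD titration without metal ions: unfolded oligonucleotide 12-15 µM in 50 mM Tris; ligand added in 0.5 equiv steps, spectrum recorded 10 min after each addition at 20 °C, 230-360 nm, 3 scans averaged.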

[29] = Induction of parallel G-quadruplex formation in synthetic unfolded c-KIT2 DNA assessed as increase in molar ellipticity after 10 mins in absence of metal cation by circular dichroism titration method; summary of the method: as §7
[30] = Induction of G-quadruplex formation in synthetic unfolded telomere 23 DNA assessed as increase in molar ellipticity after 10 mins in absence of metal cation by circular dichroism titration method; summary of the method: as §7
Homo sapiens [31] = species: Homo sapiens; assay: Binding affinity to human 5'-FAM/3'-TAMRA labeled duplex DNA T-loop assessed as increase in melting temperature by FRET assay; summary of the method: as §5

Compound | ΔTm [7] [°C] | ΔTm [9] [°C] | Activity [11] | Activity [12] | Activity [13] | Activity [14] | Activity [15] | Activity [16] | Activity [17] | ΔTm [18] [°C] | ΔTm [19] [°C] | ΔTm [20] [°C] | ΔTm [21] [°C] | ΔTm [22] [°C] | Activity (Homo sapiens [24]) | Activity (Homo sapiens [31]) | other results
Cl.Cl.N=C(N)N/N=C/c1c(-c2ccccc2)nc2n1ccc1nc(-c3ccccc3)c(/C=N/NC(=N)N)n12 | – | – | – | – | – | – | – | – | – | – | – | – | – | – | – | – | IC50 (U2OS [1]): 101 µM; IC50 [2]: 35.1 µM; IC50 (U2OS [3]): 16 µM; IC50 [4]: 5.12 µM; Activity (U2OS [5]): Non-toxic; Activity (U2OS [6]): Non-toxic
C(=N\NC1=NCCN1)/c1c(-c2ccccc2)nc2n1ccc1nc(-c3ccccc3)c(/C=N/NC3=NCCN3)n12 | 10.8 | > 15 | inactive | inactive | inactive | inactive | inactive | inactive | inactive | 1.6 | > 20 | -14 | -8.9 | 1.3 | Active | – | Activity [8]: inactive; Activity [10]: Dose-dependent effect; Activity [23]: Dose-dependent effect; ΔTm [25]: > 20 °C; ΔTm [26]: > 15 °C; ΔTm [27]: > 15 °C; Activity [28]: Dose-dependent effect; Activity [29]: Active; Activity [30]: inactive
N=C(N)N/N=C/c1c(-c2ccsc2)nc2n1ccc1nc(-c3ccsc3)c(/C=N/NC(=N)N)n12 | > 20 | > 20 | inactive | inactive | inactive | inactive | inactive | inactive | inactive | > 15 | > 20 | -4.9 | -6.5 | 3.5 | Active | – | Activity [8]: inactive; Activity [10]: Dose-dependent effect; ΔTm [25]: > 20 °C; ΔTm [26]: > 20 °C; ΔTm [27]: > 20 °C; Activity [28]: Dose-dependent effect; Activity [29]: Active; Activity [30]: inactive
N=C(N)N/N=C/c1ccc2c(/C=N/NC(=N)N)c(Cl)n(-c3ccccc3)c2c1 | > 20 | > 20 | inactive | inactive | inactive | inactive | inactive | inactive | inactive | > 15 | > 15 | 5.6 | 5.1 | – | Active | Active | –
Cn1c(Cl)c(/C=N/NC(=N)N)c2ccc(/C=N/NC(=N)N)cc21 | > 20 | > 20 | inactive | inactive | inactive | inactive | inactive | inactive | inactive | > 15 | > 20 | 6 | 5.8 | – | Active | Active | –
CN1C(=C2\C(=N\NC(=N)N)c3ccccc3N2C)/C(=N/NC(=N)N)c2ccccc21 | 7.7 | 11 | inactive | inactive | inactive | inactive | inactive | inactive | inactive | 0.9 | 8.2 | -0.5 | 0.2 | -0.8 | inactive | – | –
Cn1c(Cl)c(/C=N/NC(=N)N)c2cc3c(/C=N/NC(=N)N)c(Cl)n(C)c3cc21 | > 20 | > 20 | inactive | inactive | inactive | inactive | inactive | inactive | inactive | > 15 | > 15 | 3 | 1.3 | – | Active | Active | –
C(=N\Nc1ccccn1)/c1c(-c2ccccc2)nc2n1ccc1nc(-c3ccccc3)c(/C=N/Nc3ccccn3)n12 | 1.3 | -0.2 | inactive | inactive | inactive | inactive | inactive | inactive | inactive | 0.4 | 0 | -1 | -1.6 | 0.9 | inactive | – | –
CN1C(=C2\C(=N\Nc3ccccn3)c3ccccc3N2C)/C(=N/Nc2ccccn2)c2ccccc21 | 4 | 1.6 | inactive | inactive | inactive | inactive | inactive | inactive | inactive | 1.5 | 2 | -2.5 | -2 | -0.7 | inactive | – | –
